For 24 molecules, Ki and IC50 results are on record in ChEMBL document CHEMBL2034847, “Discovery of Plasmodium vivax N-myristoyltransferase inhibitors: screening, synthesis, and structural characterization of their binding mode” (J Med Chem, 2012).

Experiment [1] deals with T1, Glycylpeptide N-tetradecanoyltransferase 1 (Homo sapiens, UniProt P30419).
T1 sequence (P30419 whole entry): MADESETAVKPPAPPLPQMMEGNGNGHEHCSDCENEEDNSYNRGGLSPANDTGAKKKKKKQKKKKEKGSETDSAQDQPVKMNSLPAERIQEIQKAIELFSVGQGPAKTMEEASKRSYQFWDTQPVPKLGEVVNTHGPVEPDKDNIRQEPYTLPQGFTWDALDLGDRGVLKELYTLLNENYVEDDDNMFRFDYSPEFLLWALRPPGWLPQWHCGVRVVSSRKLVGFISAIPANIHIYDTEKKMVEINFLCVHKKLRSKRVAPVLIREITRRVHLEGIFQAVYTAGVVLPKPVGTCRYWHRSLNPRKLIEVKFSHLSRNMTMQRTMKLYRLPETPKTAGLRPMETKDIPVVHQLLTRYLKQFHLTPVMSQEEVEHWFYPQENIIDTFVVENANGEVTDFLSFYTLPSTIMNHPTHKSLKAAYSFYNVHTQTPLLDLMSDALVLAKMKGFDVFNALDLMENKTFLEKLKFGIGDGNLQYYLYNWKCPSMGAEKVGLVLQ
The experiment is described as follows: Inhibition of human N-myristoyltransferase 1 using human pp60Src92-16 amino acids) as substrate. The settings on record: read-out: Ki(app).

Experiment [2] addresses T2, Glycylpeptide N-tetradecanoyltransferase 2 (Homo sapiens, UniProt O60551).
T2 sequence (O60551 whole entry): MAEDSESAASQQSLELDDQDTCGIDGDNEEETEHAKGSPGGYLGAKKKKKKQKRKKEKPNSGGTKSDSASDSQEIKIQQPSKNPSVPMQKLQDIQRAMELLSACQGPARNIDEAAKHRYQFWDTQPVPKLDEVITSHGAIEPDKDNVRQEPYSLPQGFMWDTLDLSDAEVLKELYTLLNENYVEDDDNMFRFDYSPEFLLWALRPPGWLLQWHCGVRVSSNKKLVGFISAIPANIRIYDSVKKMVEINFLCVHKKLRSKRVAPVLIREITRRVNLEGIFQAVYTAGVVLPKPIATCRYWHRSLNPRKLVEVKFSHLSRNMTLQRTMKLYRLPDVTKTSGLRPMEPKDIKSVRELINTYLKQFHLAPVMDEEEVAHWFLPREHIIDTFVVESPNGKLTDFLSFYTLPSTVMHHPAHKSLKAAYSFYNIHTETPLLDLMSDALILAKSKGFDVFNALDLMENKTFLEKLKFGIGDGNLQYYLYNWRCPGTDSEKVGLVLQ
The experiment in a line: Inhibition of human N-myristoyltransferase 2 using human pp60Src92-16 amino acids) as substrate. The settings on record: read-out: Ki(app). An outline of the steps:
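Recombinant human NMT2 was tested in a fluorogenic plate assay adapted from a published NMT method. Apparent Ki values are the mean ± SD of duplicates.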

A short description of experiment [3]: Inhibition of Plasmodium vivax recombinant N-myristoyltransferase using human pp60Src92-16 amino acids) as substrate. The settings on record: for Ki: read-out: Ki(app). The method in brief: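 Recombinant P. vivax NMT in a 96-well fluorogenic NMT assay. Values are reported as apparent Ki, mean ± SD from duplicates.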

Consider `CCCCc1c(C)nc2ccccc2c1SCCC#N`, for which the Ki in experiment [1] was > 100 µM; in experiment [2], > 100 µM; in experiment [3], 2.46 µM.
For the molecule `CCCCc1c(C)nc2ccc(Br)cc2c1SCCC#N`, the Ki in experiment [1] was > 100 µM; in experiment [2] it was > 100 µM; in experiment [3] it was 21.6 µM.
As for `CCCCc1c(C)nc2ccc(OC)cc2c1SCCC#N`, the Ki in experiment [2] was 11.4 µM.
Consider `COc1ccc(CNc2sc3c(c2C#N)CC(C)(C)OC3)cc1`, for which the IC50 in experiment [3] stood at 26.4 µM.
The same measure, in the same setting: the value for `CCc1ccc2c(c1)S(=O)(=O)C(C(F)(F)F)CO2` (stereo not drawn) was 11.4 µM; that for `CCN(CC)Cc1c(O)ccc2ccccc12` was 26.3 µM.
Regarding `CCc1c(C)nc2ccc(OC)cc2c1SCCC#N`, the values for the Ki in experiment [2] and in experiment [3] were 23.2 µM and 3.23 µM, respectively.
Take `COc1ccc2nc(C)cc(SCCC#N)c2c1`: the Ki in experiment [1], in experiment [2] and in experiment [3] was > 100 µM throughout.
Turning to `CCOC(=O)c1cnc2ccc(OC)cc2c1SCCC#N`, the Ki in experiment [3] stood at 4.74 µM.
As for `CCOC(=O)c1cnc2ccccc2c1SCCC#N`, the Ki in experiment [1] was > 100 µM; in experiment [2], > 100 µM; in experiment [3], 24.4 µM.
Consider `CCOC(=O)c1c(C)nc2ccccc2c1SCCC#N`, for which the Ki in experiment [2] came out at 41.5 µM; in experiment [3] it was 24.4 µM.
For the molecule `CCOC(=O)c1c(CC)nc2ccccc2c1SCCC#N`, the values for the Ki in experiment [1], in experiment [2] and in experiment [3] were 47.9 µM, 94.2 µM and 60.6 µM, respectively.
The like results for `CCCc1nc2ccccc2c(SCCC#N)c1C(=O)OCC` were, in that order, > 100 µM, > 100 µM and > 100 µM.
For the molecule `C#CCCSc1c(CCCC)c(C)nc2ccc(OC)cc12`, the values for the Ki in experiment [1], in experiment [2] and in experiment [3] were > 100 µM, > 100 µM and 11.6 µM, respectively.
`CCCCc1c(C)nc2ccc(OC)cc2c1SCCCC#N`: the Ki in experiment [1] was determined as 47.6 µM; in experiment [2] it was 46.1 µM; in experiment [3] it was 35.2 µM.
`CCCCc1c(C)nc2ccc(OC)cc2c1SCC#N`: the Ki in experiment [3] was > 100 µM.
In the case of `CCCCc1c(C)nc2ccc(OC)cc2c1SCCCO`, the Ki in experiment [1] was > 100 µM; in experiment [2], > 100 µM; in experiment [3], 17.4 µM.
Consider `CCCCc1c(C)nc2ccc(OC)cc2c1SCCc1ccccc1`, for which, in experiment [3], the Ki was > 100 µM.
Take `CCOC(=O)c1c(C)nc2ccccc2c1NCC#N`: the Ki in experiment [3] is > 100 µM.
`CCOC(=O)c1cnc2ccc(F)cc2c1SCCC#N`: the figures for the Ki in experiment [2] and in experiment [3] were 37.5 µM and 7.77 µM, respectively.
Take `CCOC(=O)c1cnc2ccc(C)cc2c1SCCC#N`: the Ki in experiment [2] was > 100 µM; in experiment [3], 6.97 µM.
As for `CCOC(=O)c1cnc2ccc(Cl)cc2c1SCCC#N`, the Ki in experiment [1] was > 100 µM; in experiment [2], > 100 µM; in experiment [3] it was 10.4 µM.
In the case of `CCOC(=O)c1cnc2ccc(C(C)=O)cc2c1SCCC#N`, the Ki in experiment [3] was > 100 µM.
As to `CCOC(=O)c1cnc2ccc(C(C)O)cc2c1SCCC#N` (stereo not drawn), the Ki in experiment [3] is > 100 µM.
